Compound activity: PubChem, The Scripps Research Institute Molecular Screening Center
In the library only some 2.2% were active in any assay of this set; here they are far more common.
M5 ag = CHRM5 agonism in calcium assay; P08912; CHO-K1 hM5 cells, Fluo-8 calcium fluorescence; 0% DMSO wells, 100% maximal acetylcholine response; activation, % at 3 µM; hit rate 0.19% among 360,000;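 active = activation above the run's mean over test compounds plus 3 SD, cut at about 23% in these data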;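 also: signal is peak over basal fluorescence ratio across the kinetic read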
Target sequence (P08912 whole entry, looked up): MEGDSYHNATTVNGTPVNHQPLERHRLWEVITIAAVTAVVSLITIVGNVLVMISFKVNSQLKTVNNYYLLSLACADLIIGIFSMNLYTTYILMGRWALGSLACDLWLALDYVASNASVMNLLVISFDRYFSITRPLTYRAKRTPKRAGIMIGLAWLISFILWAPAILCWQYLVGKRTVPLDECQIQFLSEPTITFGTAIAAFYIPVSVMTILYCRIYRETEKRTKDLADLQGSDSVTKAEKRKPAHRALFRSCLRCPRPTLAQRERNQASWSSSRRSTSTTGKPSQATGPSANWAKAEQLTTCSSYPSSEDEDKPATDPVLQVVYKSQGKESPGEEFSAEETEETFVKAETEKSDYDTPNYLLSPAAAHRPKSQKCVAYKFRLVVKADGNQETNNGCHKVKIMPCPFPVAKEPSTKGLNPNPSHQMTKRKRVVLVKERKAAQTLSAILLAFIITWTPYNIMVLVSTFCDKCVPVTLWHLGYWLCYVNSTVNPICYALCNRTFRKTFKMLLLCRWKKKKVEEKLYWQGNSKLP
M5 PAM = positive allosteric modulators of human muscarinic M5 receptor. AID 624038. hit rate 0.3% among 360,000. activation, % at 3 µM. P08912. CHO-K1 hM5, Fluo-8 calcium, ACh EC20 PAM; 0% = ACh EC20, 100% = ACh EC100;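 active = activation above the run cutoff, the mean activation of all test compounds plus 3 SD, cut at about 18% in these data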
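Assay system – human M5 receptor in CHO-K1 cells · Read-out – % activation, ACh-normalized · Technique – Fluo-8 calcium fluorescence · Dosing – single-point, 3 µM nominal · Incubation – Fluo-8 loading 80 min at 37 °C plus 30 min room temperature · Repeats – singlicate, one well per test compound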
M1 ag = activates human CHRM1 receptor. P11229. CHO-K1 hM1, Fluo-8 calcium fluorescence, agonist mode; 0% DMSO, 100% acetylcholine EC100. activation, % at 3 µM. hit rate 0.33% among 360,000;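 active = activation above the run's mean compound activation plus 3 SD, cut at about 16% in these data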;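 also: peak over basal fluorescence ratio within a 140 s kinetic read after compound addition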
CHRM1 antagonist = antagonists of human M1 muscarinic receptor. P11229. hit rate 1.3% among 360,000. inhibition, % at 3 µM. CHO-K1 hM1, Fluo-8 calcium fluorescence, ACh EC80 antagonist. AID 588852;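 active = percent inhibition above its own plate's cutoff, namely the mean of that plate's compound wells plus 3 SD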;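 also: peak over basal fluorescence ratio during 140 s after agonist addition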
M5 antag = antagonists of human muscarinic M5 receptor (CHRM5); P08912; CHO-hM5 cells, Fluo-8 calcium fluorescence, ACh EC80; inhibition, % at 3 µM; hit rate 0.59% among 360,000;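 active = inhibition above a per-plate cutoff, the mean of that plate's test compounds plus 3 SD, cut at about 27% in these data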
M1 PAM = potentiates human M1 receptor response to acetylcholine; AID 588819; activation, % at 3 µM; CHO-K1 hM1, Fluo-8 calcium fluorescence, ACh EC20; 0% = ACh EC20, 100% = maximal ACh; hit rate 0.088% among 360,000; in the data active = activation above about 19%, passing the limit was not always enough
Of the large screens only hits and unclear results are named; the others gave an inactive call; ! = repeats disagree.

CC(=O)N/C(=C\c1ccccc1)C(=O)OCc1cc(C)ccc1C	none
COc1ccc(NC(=O)COC(=O)c2cccc(S(=O)(=O)N(C)C)c2)cc1	none
Cn1nc(C#N)c(=O)[nH]c1=O	M5 ag 24, M5 PAM 63
O=C1N(c2ccccc2)C[C@@H]2C[C@@H](c3cccc4c3OCO4)N3CCC[C@@]123	CHRM1 antagonist 49
COc1ccc(F)cc1C(=O)C1CCCN(Cc2c(C)n(C)n(-c3ccccc3)c2=O)C1 (configuration not stated)	CHRM1 antagonist 36.4
c1cc2c(cc1CN1CCN(C3CCCCCC3)CC1)OCO2	CHRM1 antagonist 64
Cc1cccc[n+]1CC(=O)c1ccc2c(c1)OCCO2	CHRM1 antagonist 27.5
CC1(C)CN(C(=S)Nc2ccc(F)cc2F)C1=O	none
O=C(CSc1cccc2cccnc12)N1CCCC1	none
O=C(NC(Cc1c[nH]c2ccccc12)C(=O)N/N=C/c1ccc(Cl)cc1)c1cccs1 (configuration not stated)	M5 antag 26.9
Cc1ccc(SCC(=O)OCC(=O)NC2(C#N)CCCCC2)cc1	none
Cc1ccc(C#CC[N+]2(CC#Cc3ccc(C)cc3)CCCCC2)cc1	CHRM1 antagonist 48.0
CC(C)(C)NC(=O)COC(=O)c1c2c(nc3ccccc13)CCC2	CHRM1 antagonist 31.4
O=C(N/N=C/c1cn(-c2cccs2)nc1-c1ccccc1)c1ccccc1Br	none
CCNc1ccc(C(=O)OCC(=O)NCCN2C(=O)CSC2=O)cc1[N+](=O)[O-]	M5 PAM 22.4
O=C(CCCN1CCC(C(O)c2ccc(F)cc2)CC1)c1ccc(F)cc1 (configuration not stated)	none
CC(C)Oc1cccc(C(=O)C2CCCN(C(=O)c3cncs3)C2)c1 (configuration not stated)	CHRM1 antagonist 39.4
O=C(Nc1ccccc1C(=O)O)c1cc(S(=O)(=O)N2CCOCC2)c(Br)s1	M5 PAM 18
COc1cc2c(-c3ccc4cc[nH]c4c3)c(-c3ccsc3)oc(=O)c2cc1OC	CHRM1 antagonist 37
COc1ccc(C2=NN(C(=O)CSc3nc(=O)n4cccc(C)c4n3)C(c3ccc(C)cc3)C2)cc1 (configuration not stated)	none
Cc1ccc(C(=O)OCC(=O)NC(=O)c2ccc(C(C)(C)C)cc2)c(O)c1	CHRM1 antagonist 34
O=C(C1CC1)N1CCC(c2nc(-c3ccc(S(=O)(=O)N4CCCC4)cc3)no2)CC1	M5 antag 66.0
CNC(=O)CN(c1ccc(OC)cc1)S(=O)(=O)c1ccc(F)cc1	M5 PAM 28
O=C(Nc1cccc(C(F)(F)F)c1)Nc1ccc(N2CCCC2)c(S(=O)(=O)Nc2ccccc2Cl)c1	M5 antag 28
O=C1Nc2ccccc2-n2nnnc2C1N1CCN(C(=O)c2ccco2)CC1 (configuration not stated)	none (no result: M1 ag, CHRM1 antagonist, M1 PAM)
S=C(NCc1ccc(Cl)cc1)Nc1ccccc1	none
COc1ccc(CN(CCNC(=O)CCCCC(=O)NCCN(Cc2ccc(OC)cc2)C(C)C)C(C)C)cc1	CHRM1 antagonist 73, M5 antag 48
Cc1cccc(C)c1-n1nnnc1C1(C)CCC(=O)N1Cc1cccnc1 (configuration not stated)	none (no result: M1 ag, CHRM1 antagonist, M1 PAM)
Cc1cc(=O)n2[nH]c(CCC(=O)O)nc2n1	none
CCc1ccc(OCC(=O)NC(C)C)cc1	none
COC(=O)C1=C(C)NC2=C(C(=O)CC(C)(C)C2)C1c1ccccn1 (configuration not stated)	none
O=C(Nc1ccc(S(=O)(=O)N2CCOCC2)cc1)c1cc(-c2cc(Cl)ccc2O)n[nH]1	M5 antag 29
Cc1cc(C)cc(OCC(=O)NNC(=S)NC(=O)C2CC2)c1	M5 antag 27.6
CC(C)(C)NC(=O)COC(=O)c1ccc2c(c1)C(=O)N(Cc1ccco1)C2=O	none
CCOC(=O)C1CCN(Cc2ccc(F)cc2F)CC1	none
C[C@H]1CN([C@@H](C)CO)C(=O)CCCn2nncc2CO[C@H]1CN(C)S(=O)(=O)c1ccc(F)cc1	none
O=C1C2C3C=CC(C3)C2C(=O)N1c1cccc(-c2nc3ccccc3o2)c1 (configuration not stated)	none
CCOC(=O)C1CCN(c2ccccc2CN2CCN(c3ccccc3OCC)CC2)CC1	CHRM1 antagonist 48
NC(=O)C1CCN(CC(=O)Nc2cccc(C(=O)Nc3cccc(C(F)(F)F)c3)c2)CC1	none
CC(CNC(=O)CN1C(=O)NC2(CCCCC2)C1=O)c1ccccc1 (configuration not stated)	none
CN(C)CCOc1ccccc1C(C)(C)C	CHRM1 antagonist 57
CN(C(=O)CSc1nc(-c2cccs2)nc2ccccc12)C1CCS(=O)(=O)C1 (configuration not stated)	none
Cc1cc(=O)oc2ccc(OCC(=O)N(Cc3ccc(F)cc3)Cc3ccco3)cc12	CHRM1 antagonist 34
COc1cccc(NC(=O)COC(=O)c2c3c(nc4ccccc24)CCC(C)C3)c1 (configuration not stated)	CHRM1 antagonist 48.4
CN(C)CCOCCSc1ccc(Cl)cc1	none
Cn1cccc1Cc1nnc(SCC(=O)Nc2ccc(Cl)cc2)n1-c1ccc(F)cc1	none
COc1ccc(/C=C/CN2CCN(Cc3cccc(OC)c3)C(CCO)C2)cc1 (configuration not stated)	none
CN(C)S(=O)(=O)c1cccc(C(=O)OCC(=O)Nc2sccc2C(N)=O)c1	CHRM1 antagonist 37
CC(C)(C)C#CCn1c(/C=[N+](\[O-])C2CCCCC2)nc2ccccc21	none
CCCN1C(=O)/C(=C/c2ccc(N3CCCC3)c(C)c2)NC1=S	M5 ag 69, M1 ag 47, CHRM1 antagonist 59, M5 antag 62
CCn1c(=Nc2ccc(N3CCOCC3)cc2)ccc2ccccc21	M5 antag 67
COc1ccc(CCC(=O)OCC(=O)c2c(N)n(CC(C)C)c(=O)n(C)c2=O)cc1	CHRM1 antagonist 32
CC(=O)N1C[C@H]2CON(C)[C@H]2C[C@H]1c1ccccc1Br	none
OC(c1ccccc1)C(Nc1ccccn1)c1ccccc1 (configuration not stated)	none
O=c1c(/C=N\NS(=O)(=O)c2ccccc2)coc2ccc(Cl)cc12	M5 antag 35
C/C(=N\NC(=O)c1ccc2c(c1)OCO2)c1ccc(C(=O)O)s1	M5 antag 28
CN1C(C(=O)NCC2CC2)CC2Cn3c(nc4cc(Cl)c(Cl)cc43)C21 (configuration not stated)	none
N=c1sccn1CC(=O)Nc1ccc(S(N)(=O)=O)cc1	none
CCn1c(=O)c(C(=O)NNC(=O)c2cccc(Cl)c2)c(O)c2ccccc21	M1 ag 21.3
O=c1oc2ccc(Br)cc2cc1S(=O)(=O)c1ccc(F)cc1	none
CCCOC(=O)C1=C(C)NC2=C(C(=O)CCC2)C1c1ccc(N(C)C)cc1 (configuration not stated)	CHRM1 antagonist 26
CCc1ccc2nc(N(CCCN(C)C)C(=O)c3ccc(S(=O)(=O)N4CCCC4)cc3)sc2c1	CHRM1 antagonist 39
CC1CCCN(c2ccc(C(=O)OCC(=O)N3c4ccccc4Sc4ccccc43)cc2[N+](=O)[O-])C1 (configuration not stated)	CHRM1 antagonist 34.6
